Hits are enriched below; roughly 1.7% of the tested compounds scored in any of these assays.
DNMT1 block = inhibitors of human DNMT1 | P26358 | 360,000 compounds, 0.83% hits | DNMT1 molecular beacon, Hinp1I cleavage, fluorescence | inhibition (reported as % activation of signal), % at 10 µM; in the data active = inhibition above about 50%
Scp-1 inhibitor = Scp-1 (human) phosphatase inhibition. Q9GZU7. AID 493091. inhibition, % at 20 µM. 340,000 compounds, 0.88% hits. Recombinant Scp1, phosphopeptide, malachite green phosphate absorbance;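 active = inhibition above about 50% at 20 µM, limit read from the data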;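 note: plate controls were DMSO wells with enzyme for no effect and wells lacking enzyme for full effect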
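Times: enzyme reaction 45 min at room temperature, colour 5 min, stabilisation 30 min. Material: SCP-1 catalytic fragment, aa 76-261. Medium: Acidic Tris acetate buffer with magnesium and detergent. Signal: colorimetric free-phosphate detection, absorbance 630 nm. Read-out basis: % inhibition of SCP-1 phosphate liberation. Reagent: Phosphorylated 17-residue peptide substrate.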
LMPTP inh = blocks human LMPTP phosphatase | P24666 | recombinant LMPTP-A, OMFP fluorogenic substrate, fluorescence intensity | inhibition, % at 20 µM | 360,000 compounds, 0.22% hits | AID 651560;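 active = compounds that cut the enzyme signal by at least half of the control window in the single-dose screen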;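 note: plate controls were DMSO wells with enzyme plus substrate for no effect and substrate without enzyme for full effect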
Target sequence (P24666 whole entry, looked up): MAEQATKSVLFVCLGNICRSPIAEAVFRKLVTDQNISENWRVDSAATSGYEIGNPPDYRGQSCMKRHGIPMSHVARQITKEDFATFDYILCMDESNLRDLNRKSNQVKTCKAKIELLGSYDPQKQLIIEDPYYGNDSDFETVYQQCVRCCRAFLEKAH
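material = LMPTP-A | quantity = 0.625 nM enzyme | reagent = OMFP substrate, 400 µM final | buffer or medium = Bis-Tris pH 6.0, DTT, detergent | detection = endpoint fluorescence intensity from OMFP dephosphorylation | dosing = single 20 µM dose | read-out basis = % inhibition relative to no-enzyme and uninhibited control wells | control set = no-enzyme and uninhibited controls | timing = 50 min at room temperature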
SUMO1-SIM PPI = SUMO1-SIM interaction modulation; P63165; SUMO1 binding to a labelled peptide, TR-FRET, 1 h; inhibition, % at 20 µM; 360,000 compounds, 0.33% hits; AID 602429; in the data active = inhibition above about 37%
Target sequence (P63165 whole entry, looked up): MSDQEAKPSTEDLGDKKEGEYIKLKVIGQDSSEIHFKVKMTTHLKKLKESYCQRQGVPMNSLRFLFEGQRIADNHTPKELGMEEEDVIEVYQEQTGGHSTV
STEP inh = blocks human striatal-enriched tyrosine phosphatase. P54829. recombinant STEP, OMFP fluorogenic substrate, fluorescence. inhibition, % at 20 µM. 360,000 compounds, 0.25% hits. AID 588621;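 active = inhibition at 20 µM, scaled per plate between control wells, above about 37%, limit read from the data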;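 note: 0% = DMSO with enzyme and substrate and 100% = substrate only without enzyme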
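Material: STEP (striatal-enriched tyrosine phosphatase) enzyme, cell-free | Medium: 50 mM Bis-Tris pH 6.0 with 2.5 mM DTT and 0.005% Tween 20 | Read-out: Percent inhibition scaled to no-enzyme and uninhibited-enzyme controls, plate-pattern corrected | Signal: Fluorescence read at 480 nm ex / 540 nm em | Times: 20 min reaction, room temperature, in the dark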
An asterisk follows results filed as active; · = no result shown.

SMILES	DNMT1 block	Scp-1 inhibitor	LMPTP inh	SUMO1-SIM PPI	STEP inh
Cc1cc(C(=O)COC(=O)COc2ccc(C#N)cc2)c(C)n1C1CC1	-2	-5	-1	-6	1
CCN1CCc2nc(NC(=O)CC(c3ccccc3)c3ccccc3)sc2C1	44	-1	2	-4	6
CCc1ccccc1OCC(=O)Nc1ccc(N2CCCC2)cc1C	53*	1	5	-39	0
CCCCC[C@H](C)N1C[C@@H](COCc2ccccc2)Oc2cc(N3CCC[C@@H]3COC)ccc2S1(=O)=O	·	·	5	-3	·
CCOC(=O)c1cc(-c2ccc(/C=C3/C(=O)NC(=O)C(C#N)=C3C)o2)ccc1Cl	-5	81*	8	12	1
CCOc1ccc(OCC)c(NC(=O)CSCCc2ccccn2)c1	1	-13	1	-5	-4
Cc1cc(=O)oc2cc(OCc3ccc(C(=O)OCC(=O)N(C)C4CCS(=O)(=O)C4)cc3)ccc12 (configuration not stated)	1	-11	0	2	-4
COc1ccc(/C=N/Nc2cc(C)nc3ccc(OC)cc23)c(OC)c1	51*	-7	29	87*	6
COc1ccccc1C(=O)N=Nc1c(O)[nH]c2ccc([N+](=O)[O-])cc12	12	39	14	1	5
COc1ccc(-c2cnc3ccccc3n2)cc1NC(=O)CNC(=O)c1ccccc1	0	-7	1	-8	0
Cc1cnc(C=NNC(N)=S)c2cccc(N)c12	114*	84*	86*	107*	97*
O=C(c1ccco1)N(CCC(c1ccccc1)c1ccco1)Cc1ccco1 (configuration not stated)	100*	74*	3	14	9
O=C(O)CN1C(=O)/C(=C\c2cc(Br)ccc2OCc2ccc([N+](=O)[O-])cc2)SC1=S	56*	50	26	25	24
Cn1nnnc1SCC1=C(C(=O)O)N2C(=O)[C@@H](NC(=O)[C@H](O)c3ccccc3)[C@H]2SC1	88*	90*	1	35	28
Cc1oc2c(c1C(=O)c1ccccc1)C(=O)C(=O)c1ccccc1-2	93*	-5	6	37*	14
Cc1cccc(/C=N\NC(=O)c2ccc(Cl)cc2)c1O	6	95*	41	0	16
Cc1c(C(=O)OCCOC(C)C)[nH]c2c1C(=O)CC(c1ccco1)C2 (configuration not stated)	32	49	59*	15	1
CC(CCCC(C)(C)O)NC(=O)c1ccc2oc(CCc3ccccc3)nc2c1 (configuration not stated)	2	-6	-1	1	0
COc1ccccc1CNc1nc(-c2cc(C)n(C)c2C)cs1	76*	3	11	-1	-2
CCC(C)Nc1nc(-c2ccc3c(c2)NC(=O)CO3)cs1 (configuration not stated)	-6	7	48*	0	-2
O=C(Nc1ccc(Nc2ccncc2)cc1)c1ccc(Nc2ccnc3ccc([N+](=O)[O-])cc23)cc1[N+](=O)[O-]	23	-7	89*	45*	2
COc1cc(N)ccc1Nc1c2ccccc2nc2ccccc12	-14	·	87*	-62	6
CCN(CC)CCCNc1ccc2ncn3c4ccc(O)cc4c(=O)c1c23	133*	2	23	-11	-40
Cc1ccc(CCN2CC(C(=O)NCCN3CCOCC3)CC2=O)cc1 (configuration not stated)	·	0	·	·	·
O=C(CSc1nc(-c2ccccc2)nc2ccccc12)Nc1cccc(C(=O)O)c1	2	24	0	11	2
Cc1cc(C)c(S(=O)(=O)/N=C2/C=C(SCC(=O)O)C(=O)c3ccccc32)cc1C	3	9	8	84*	6
O=C(NCCc1ccc(C(F)(F)F)cc1)c1ccc(Cl)nc1	4	-13	-1	3	1
O=C(CN1C(=O)NC(Cc2c[nH]c3ccccc23)C1=O)NC1CCCCC1 (configuration not stated)	3	-9	-3	1	2
Cc1nc2nc(-c3ccccc3)cc(=O)n2[nH]1	-3	-4	-1	-2	-1
